The text below walks through data of article PMC7758955 (ACS Omega, 2020).

Series [1] deals with cryopreserved human hepatocytes. Kind of series: Hepatocyte toxicity by WST-8 assay. In kind it is cell-based. To be noted: 200 μM, 2 h with shaking, relative to control (0.25 v/v% DMSO). The method in brief:
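Thawed cryopreserved human hepatocytes were kept at 37 °C in humidified 5% CO2 and seeded at 5.0 × 10^4 cells/well. Test compound was added in DMSO (final 0.25% v/v; DMSO-only control), then shaken 2 h. CCK-8 (WST-8) reagent was added for another 4 h. Absorbance was read at 450 nm (reference 600 nm), and viability was expressed relative to control.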

Series [2] concerns the target T1, COX-2 (human recombinant) (Homo sapiens, UniProt P35354).
T1 sequence (P35354 18-604): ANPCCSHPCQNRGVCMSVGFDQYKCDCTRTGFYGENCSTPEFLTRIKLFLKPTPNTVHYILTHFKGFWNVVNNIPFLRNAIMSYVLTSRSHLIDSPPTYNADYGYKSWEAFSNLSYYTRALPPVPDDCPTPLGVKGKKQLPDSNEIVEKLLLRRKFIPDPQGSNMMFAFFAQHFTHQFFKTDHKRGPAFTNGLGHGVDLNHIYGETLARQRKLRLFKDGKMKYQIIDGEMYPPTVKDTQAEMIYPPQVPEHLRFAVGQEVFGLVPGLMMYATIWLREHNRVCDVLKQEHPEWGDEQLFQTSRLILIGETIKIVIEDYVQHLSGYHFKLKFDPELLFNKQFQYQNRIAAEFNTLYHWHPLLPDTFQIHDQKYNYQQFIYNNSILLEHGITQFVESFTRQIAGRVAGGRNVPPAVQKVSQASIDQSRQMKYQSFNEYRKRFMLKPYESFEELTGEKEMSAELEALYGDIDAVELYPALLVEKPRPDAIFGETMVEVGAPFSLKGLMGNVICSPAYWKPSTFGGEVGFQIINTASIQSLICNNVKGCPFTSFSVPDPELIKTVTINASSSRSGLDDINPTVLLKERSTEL
Kind of series: COX Fluorescent Inhibitor Screening Assay Kit, COX-2. The class given is biochemical.

Series [3] concerns the target T2, COX-1 (ovine) (Ovis aries, UniProt P05979).
T2 sequence (P05979 25-600): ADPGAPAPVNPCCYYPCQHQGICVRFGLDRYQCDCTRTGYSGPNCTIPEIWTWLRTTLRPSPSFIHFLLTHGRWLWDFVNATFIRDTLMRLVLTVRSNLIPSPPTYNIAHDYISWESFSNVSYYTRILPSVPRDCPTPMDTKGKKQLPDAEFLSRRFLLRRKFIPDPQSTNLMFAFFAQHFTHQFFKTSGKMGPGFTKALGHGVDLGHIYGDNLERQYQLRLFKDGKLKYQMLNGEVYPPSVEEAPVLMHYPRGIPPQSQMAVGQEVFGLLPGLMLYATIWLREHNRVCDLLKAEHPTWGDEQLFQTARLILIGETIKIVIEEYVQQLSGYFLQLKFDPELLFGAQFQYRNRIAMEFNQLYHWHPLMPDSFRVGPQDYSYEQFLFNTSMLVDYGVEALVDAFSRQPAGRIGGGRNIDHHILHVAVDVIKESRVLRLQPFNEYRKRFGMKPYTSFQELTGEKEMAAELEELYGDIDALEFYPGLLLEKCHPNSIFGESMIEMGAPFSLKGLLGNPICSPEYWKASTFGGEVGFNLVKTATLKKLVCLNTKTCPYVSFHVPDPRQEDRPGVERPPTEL
Kind of series: COX Fluorescent Inhibitor Screening Assay Kit, COX-1. The class given is biochemical.

Turning to `O=C(O)C(F)(F)c1cc(F)ccc1Nc1c(Cl)cccc1Cl` [2c], the “cytotoxicity in cryopreserved human hepatocytes (cell viability, WST-8)” value in series [1] was “much weaker than that of DCF”. In addition, the IC50 in series [2] is 21 µM; in series [3] it was more than 100 µM. Also, the “COX-2 IC50 relative to that of DCF” value in series [2] (ratio to DCF IC50) is reported as “three times higher”.
As for `O=S(=O)(O)Cc1ccccc1Nc1c(Cl)cccc1Cl` [4a], the half-maximal inhibitory concentration (IC50) in series [2] and in series [3] was more than 100 µM in each case. For the same compound, in series [2] (up to a concentration of 100 μM), the “COX-2 inhibition (in words)” value is listed as “did not inhibit COX-2”.
With `O=C(O)Cc1cc(F)ccc1Nc1c(Cl)cc(F)cc1Cl` [1d], the IC50 amounted to 26 µM in series [2] and 0.73 µM in series [3].
The corresponding values for `O=C(O)Cc1ccccc1Nc1c(Cl)cc(F)cc1Cl` [1b] are 27 µM and 0.67 µM.
On the same counts, the results for `O=C(O)C(F)(F)c1cc(F)ccc1Nc1c(Cl)cc(F)cc1Cl` [2d] are more than 100 µM and more than 100 µM.
On the same counts, the results for `Fc1cc(Cl)c(Nc2ccc(F)cc2Cc2nnn[nH]2)c(Cl)c1` [3d] are more than 100 µM and more than 100 µM.
With `O=C(O)C(F)(F)c1ccccc1Nc1c(Cl)cc(F)cc1Cl` [2b], the half-inhibitory concentration (IC50) in series [2] and in series [3] was more than 100 µM in each case.
